{"data": "Experimental data from different studies", "EIF2AK4 S808G C-terminal kinase domain": "eIF-2-alpha kinase GCN2, C-terminal kinase domain (EIF2AK4, Homo sapiens, UniProt Q9P2K8, S808G)", "EIF2AK4 S808G": "eIF-2-alpha kinase GCN2 (EIF2AK4, Homo sapiens, UniProt Q9P2K8, S808G)", "note": "Protocols differ between the studies behind these lines."}
{"SMILES": "O=C(NC[C@@H]1[C@H]2CN(C(=O)OCc3cc(C(F)(F)F)cc(C(F)(F)F)c3)C[C@@H]12)c1ccc2[nH]nnc2c1", "target": "EIF2AK4 S808G C-terminal kinase domain", "test": "cell-free assay, competition with immobilised ligand", "conditions": "1 µM", "remaining binding [%]": 84}
{"SMILES": "COc1cnc(Nc2cccc(S(N)(=O)=O)c2)nc1N1CCN(c2ccccc2)C(=O)C1", "target": "EIF2AK4 S808G C-terminal kinase domain", "test": "binding, competition with immobilised ligand", "conditions": "1 µM", "remaining binding [%]": 90}
{"SMILES": "N[C@@H]1CCN(c2nccc(-c3cnn4ncccc34)n2)C1", "target": "EIF2AK4 S808G", "test": "binding", "conditions": "1 µM", "remaining binding [%]": 100}
{"SMILES": "C[C@H](NC(=O)c1cnc2n1[C@](C)(Cc1ccc(C#N)cc1)C(=O)N2c1cc(Cl)c(F)c(Cl)c1)C(=O)NC1(c2ccccn2)CC1", "target": "EIF2AK4 S808G C-terminal kinase domain", "test": "cell-free assay, competition with immobilised ligand", "conditions": "1 µM", "remaining binding [%]": 100}
{"SMILES": "O=C(NCC1CCOCC1)c1n[nH]cc1NC(=O)c1c(F)cccc1F", "target": "EIF2AK4 S808G C-terminal kinase domain", "test": "binding, competition with immobilised ligand", "conditions": "1 µM", "remaining binding [%]": 100}
{"SMILES": "c1cncc(-c2cccc(Nc3nccc(NC4CCCCC4)n3)c2)c1", "target": "EIF2AK4 S808G C-terminal kinase domain", "test": "binding, competition with immobilised ligand", "conditions": "10 µM", "remaining binding [%]": 100}
{"SMILES": "C[C@H]1CCN(c2nccc(-c3cnn4ncccc34)n2)C1", "target": "EIF2AK4 S808G", "test": "binding", "conditions": "1 µM", "remaining binding [%]": 100}
{"SMILES": "Nc1ncc2c(n1)-c1c([nH]c3ccc(C#CC4CC4)cc13)CCCC2", "target": "EIF2AK4 S808G C-terminal kinase domain", "test": "binding, competition with immobilised ligand", "conditions": "1 µM", "remaining binding [%]": 89}
{"SMILES": "O=C(c1ccc(Nc2ncc(Cl)c(-c3cc4ccccc4s3)n2)cc1)N1CCC(N2CCCC2)CC1", "target": "EIF2AK4 S808G C-terminal kinase domain", "test": "binding, competition with immobilised ligand", "conditions": "1 µM", "remaining binding [%]": 0}
{"SMILES": "C[C@@H](c1ccc(-n2cnc3c(N)ncnc32)cc1)N1CCc2nn(C)c(Cc3ccccc3)c2C1=O", "target": "EIF2AK4 S808G C-terminal kinase domain", "test": "binding, competition with immobilised ligand", "conditions": "0.1 µM", "remaining binding [%]": 98}
{"SMILES": "CN(c1nccc(-c2cnn3ncccc23)n1)C1CC1", "target": "EIF2AK4 S808G", "test": "binding", "conditions": "1 µM", "remaining binding [%]": 69}
{"SMILES": "O=C(NCCCN1CCOCC1)c1ccc(Nc2nccc(-c3cc4ccccc4s3)n2)cc1", "target": "EIF2AK4 S808G C-terminal kinase domain", "test": "binding, competition with immobilised ligand", "conditions": "1 µM", "remaining binding [%]": 15}
{"SMILES": "FC(F)(F)Oc1cccc(-c2cnc3ccc(-c4ccncc4)nn23)c1", "target": "EIF2AK4 S808G", "test": "binding, competition with immobilised ligand", "conditions": "5 µM", "remaining binding [%]": 35}
{"SMILES": "CCCOc1ccc([C@@H]2[C@@H](C(=O)O)[C@H](c3ccc4c(c3)OCO4)CN2CC(=O)Nc2c(CC)cccc2CC)cc1", "target": "EIF2AK4 S808G C-terminal kinase domain", "test": "cell-free assay, competition with immobilised ligand", "conditions": "1 µM", "remaining binding [%]": 100}
{"SMILES": "COc1ccnn2ncc(-c3ccnc(N(C)C)n3)c12", "target": "EIF2AK4 S808G", "test": "binding", "conditions": "1 µM", "remaining binding [%]": 93}
{"SMILES": "O=C(O)[C@H]1[C@H](Cn2nnc3ccccc3c2=O)CC[C@@H]1C(=O)c1ccc(OCCC2CCOCC2)cc1", "target": "EIF2AK4 S808G C-terminal kinase domain", "test": "cell-free assay, competition with immobilised ligand", "conditions": "1 µM", "remaining binding [%]": 55}
{"SMILES": "CN(C)c1nccc(-c2cnc3ncccn23)n1", "target": "EIF2AK4 S808G", "test": "binding", "conditions": "1 µM", "remaining binding [%]": 99}
{"SMILES": "C[C@@H](c1cccc(C#N)c1)n1cc(Cl)cc(C(N)=O)c1=N", "target": "EIF2AK4 S808G C-terminal kinase domain", "test": "cell-free assay, competition with immobilised ligand", "conditions": "1 µM", "remaining binding [%]": 50}
{"SMILES": "CN1CCN(c2ccc(Nc3nccc(-c4ccccc4)n3)cc2C(F)(F)F)CC1", "target": "EIF2AK4 S808G", "test": "binding", "conditions": "10 µM", "remaining binding [%]": 0.2}
{"SMILES": "CCCCN(CCCC)C(=O)CN1C[C@@H](c2cc(OC)c3c(c2)OCO3)[C@H](C(=O)O)[C@H]1CC(C)(C)CCC", "target": "EIF2AK4 S808G C-terminal kinase domain", "test": "cell-free assay, competition with immobilised ligand", "conditions": "1 µM", "remaining binding [%]": 100}
{"SMILES": "F[C@@H]1CCN(c2nccc(-c3cnn4ncccc34)n2)C1", "target": "EIF2AK4 S808G", "test": "binding", "conditions": "1 µM", "remaining binding [%]": 63}
{"SMILES": "O=C(NCCCC1CCCCC1)c1ccc(CNC(=O)c2cnn(-c3ccccc3)c2C(F)(F)F)cc1", "target": "EIF2AK4 S808G C-terminal kinase domain", "test": "cell-free assay, competition with immobilised ligand", "conditions": "0.1 µM", "remaining binding [%]": 100}
{"SMILES": "O=C(c1ccc(Nc2ncc(Cl)c(-c3ccc(Cl)s3)n2)cc1)N1CCC(N2CCCC2)CC1", "target": "EIF2AK4 S808G C-terminal kinase domain", "test": "binding, competition with immobilised ligand", "conditions": "1 µM", "remaining binding [%]": 0.25}
